Screens deposited in PubChem by several laboratories.
Rows were chosen to be rich in hits. Some 29% of all compounds tested hit in one or more screens of this group.
CYP2C9 act: human CYP2C9 activators, primary screen, biochemical, luminescence; AID 1024, 2008; Cytochrome P450 2C9 (Homo sapiens), P11712; 1.4% of 96,000 active; activation factor at 5 µM; recombinant CYP2C9, luciferin-H conversion; hits give high values; factor 1 = untreated enzyme, 0 = blocked;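 active means activation factor of 2 or more for CYP2C9 at a 5 µM dose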;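 further: 0 = sulfaphenazole-blocked wells and 1 = vehicle-only wells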
Target sequence (P11712 whole entry, looked up): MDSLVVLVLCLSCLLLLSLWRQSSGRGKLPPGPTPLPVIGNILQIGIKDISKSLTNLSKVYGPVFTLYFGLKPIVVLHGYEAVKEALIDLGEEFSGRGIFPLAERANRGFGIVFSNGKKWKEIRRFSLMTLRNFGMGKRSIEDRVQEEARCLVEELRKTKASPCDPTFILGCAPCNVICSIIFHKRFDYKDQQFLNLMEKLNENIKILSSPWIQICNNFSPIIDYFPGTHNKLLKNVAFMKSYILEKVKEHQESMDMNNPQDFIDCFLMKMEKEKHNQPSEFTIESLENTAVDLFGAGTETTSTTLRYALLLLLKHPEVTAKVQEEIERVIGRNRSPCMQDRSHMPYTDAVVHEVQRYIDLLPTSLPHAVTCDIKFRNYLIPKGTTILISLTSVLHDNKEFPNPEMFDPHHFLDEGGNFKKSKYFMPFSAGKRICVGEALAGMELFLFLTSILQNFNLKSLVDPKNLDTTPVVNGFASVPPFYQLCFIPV
CYP2C19 inh: blockers of cytochrome P450 2C19 activity – biochemical, luminescence, ADME assay, primary screen. CYP2C19 Supersomes, luciferin-H EGE luminescence, 30 min. 21% of 96,000 active. inhibition, % at 5 µM. P33261;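 active means CYP2C19 inhibition above a set limit at 5 µM in the primary screen, cut at about 50% in these data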;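 further: plate controls were negative control wells for no effect and 2.5 mM tranylcypromine positive control for full effect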
CYP2C19 activ: human CYP2C19 activators, primary screen, biochemical, luminescence; Cytochrome P450 2C19 (Homo sapiens), P33261; recombinant CYP2C19, luciferin-H EGE luminescence; hits give high values; 0 = fully inhibited enzyme, 1 = untreated enzyme; activation factor at 5 µM; 96,000 tested, under 10 active;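 active means activation factor of at least 2 at 5 µM in the primary screen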;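 further: 0 = wells with 2.5 mM tranylcypromine and 1 = vehicle-only wells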
E coli WT exp: growth inhibitors of wild-type E. coli, primary screen, strain BW25113, expanded library, OD600 | 0.15% of 98,000 active | growth inhibition, % at 100 µM | OD600 absorbance;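 active means growth inhibition above about 50% at one test dose, limit read from the data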;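 further: growth measured after 20 h incubation at 37 °C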
CYP2C9 inh: blockers of cytochrome P450 2C9 activity – biochemical, luminescence, ADME assay, primary screen. P11712. CYP2C9 Supersomes, luciferin-H conversion. inhibition, % at 5 µM. 20% of 96,000 active;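 active means blocking of liver enzyme CYP2C9 beyond about 50% at 5 µM, limit read from the data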
Ecoli tolC: growth inhibitors of E. coli tolC mutant, primary screen, strain BW25113 ΔtolC::kan, 384-well | OD615 | growth inhibition, % at 10 µM (by protocol) | 2.2% of 65,000 active;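 active means growth inhibition at or above a cutoff equal to the mean over every tested compound plus 3 SD, cut at about 60% in these data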;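 further: growth measured after 20 h incubation at 37 °C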
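signal = optical density read at 615 nm | test system = E. coli ΔtolC::kan strain BW25113 | timing = 20 h compound exposure of bacteria at 37 °C | buffer or medium = LB medium plus 50 µg/mL kanamycin | compound dosing = 10 µM final, single dose | evaluation = % inhibition of E. coli growth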
* = called active by the depositor; / = not tested or not shown.

SMILES	CYP2C9 act	CYP2C19 inh	CYP2C19 activ	E coli WT exp	CYP2C9 inh	Ecoli tolC
O=C(Nc1ccc(Cl)cc1C(=O)N1CCOCC1)c1ccco1	1	-8.8	1.1	2.0	2.4	-12.9
CCc1nnc(NC(=O)CSc2nc(C3CCCCC3)nc3ccccc23)s1	0.9	5.3	0.9	-14.0	14.8	/
O=C(COc1ccc(Cl)cc1)Nc1ccccc1N1CCOCC1	1.2	25.5	0.7	-6.0	-19.3	-3.7
COc1cc2[nH]c(=O)c(C(=O)NCCCN3CCCCC3)c(O)c2cc1OC	0.7	52.4*	0.5	5.0	28.4	-15.8
O=C1C=C(NCc2ccccc2)C2(CCCCC2)O1	0.9	70.4*	0.3	3.0	12.4	-7.9
COc1cc2c(cc1OC)CN(C(=O)c1cc3ccccc3oc1=O)CC2	1.5	12.8	0.9	-5.0	-49.1	-19.2
O=C(/C=C/c1ccc(Cl)cc1)NCCSc1ccccc1	1	31.9	0.7	-1.0	-1.7	/
COc1ccc(C(=O)N(Cc2ccco2)C(C(=O)NC2CCCC2)c2ccc(O)cc2)cc1OC (stereo unspecified)	0.4	50.2*	0.5	-5.0	55.6*	-1.1
Cc1ccc(C(=O)c2c(C)oc3c2C(=O)C(=O)c2ccccc2-3)cc1	0.4	62.8*	0.4	-4.0	56.3*	/
Cc1cc(N2CCCCC2)nc2ccc(NC(=O)c3ccc(Br)o3)cc12	0.2	94.1*	0.1	1.0	81.4*	/
Cc1sc(NC(=O)C2CC=CCC2C(=O)O)c(C(=O)OC(C)C)c1C (stereo unspecified)	0.5	1.7	1	4.0	54.2*	/
CCc1c(C)c2nncn2[nH]c1=O	1.1	-12.4	1.1	-5.0	-8.5	-22.7
Cc1ccc(S(=O)(=O)N2CCCC(C(=O)NCCc3ccc4c(c3)OCO4)C2)cc1 (stereo unspecified)	0.6	48.6	0.5	1.0	35.5	12.5
COc1ccc(NCc2nnc(SCC(=O)Nc3cccc(C)c3)o2)cc1	0.4	71.6*	0.3	3.0	59.0*	-5.7
Cc1nc2cc(N3CCN(C)CC3)c(NC(=O)Cc3ccccc3)cc2c(=O)n1Cc1ccccc1	0.3	66.9*	0.3	2.0	66.6*	17.3
CC/C(=N\NC(=O)c1ccc2c(c1)OCO2)C12CC3CC(CC(C3)C1)C2	0.6	-4.3	1	-7.0	38.1	/
CCC(NC(=O)NC1=NCCS1)(C(F)(F)F)C(F)(F)F	1.1	-4.3	1	1.0	-12.6	13.3
CC(C)(C)NCc1ccccc1OCc1cccs1	1	-8.1	1.1	-2.0	1.7	/
O=C(CSCSCC(=O)Nc1ccc2c(c1)OCO2)Nc1ccc2c(c1)OCO2	0.2	35.1	0.6	-14.0	79.7*	-10.2
CCOC(=O)c1cnc2c(C)c(-c3ccccc3)[nH]n2c1=O	0.8	-10.3	1.1	8.0	21.8	/
O=C(c1cnc2n(c1=O)CCS2)N1CCN(c2ccc([N+](=O)[O-])cc2)CC1	0.9	-5.9	1.1	-4.0	8.8	/
O=C(Nc1ccc(Oc2ccc3ccccc3c2)cc1)c1ccco1	1.2	19.4	0.8	-2.0	-16.7	/
CC(c1ccccc1)n1cc(C(=O)NCc2cccnc2)nn1 (stereo unspecified)	1.1	39.2	0.6	11.0	-6.1	-2.6
CCOC(=O)C1=C(N)Oc2cc(C)oc(=O)c2C1c1cccnc1 (stereo unspecified)	0.4	60.5*	0.4	-4.0	63.3*	-1.6
O=C(CN1CCCCC1)Nc1cccc(Br)c1	1.1	33.2	0.7	7.0	-5.8	-13.6
SMILES	CYP2C9 act	CYP2C19 inh	CYP2C19 activ	E coli WT exp	CYP2C9 inh	Ecoli tolC
Cc1ccc2[nH]c(=O)c(CN(Cc3ccc4c(c3)OCO4)Cc3nnnn3C3CCCC3)cc2c1	0.4	42.0	0.6	-8.0	61.0*	62.0*
CC(=O)N1CCN(C(=O)CCc2c[nH]c3ccccc23)CC1	1.1	27.2	0.7	1.0	-6.9	-5.0
CN1CC(=O)N/C1=N\C(=O)Nc1ccc2c(c1)N(C)C(=O)CS2	0.7	6.0	0.9	0.0	32.7	-16.2
COc1ccc(-n2c(C)nc3c(cnn3-c3ccc(Cl)cc3)c2=O)cc1	0.9	-3.9	1	-2.0	8.7	74.8*
Cc1ccc2cc(CN(Cc3nnnn3C3CCCCC3)CC3CCCO3)c(=O)[nH]c2c1 (stereo unspecified)	0.5	81.3*	0.2	5.0	48.9	44.5
CCCNC(=O)Nc1ccc2c(c1)N(C)C(=O)c1ccccc1S2	0.2	41.2	0.6	-3.0	78.9*	/
N#C/C(=C/c1ccc(N2CCCC2)c([N+](=O)[O-])c1)c1nc2ccccc2[nH]1	0.4	73.0*	0.3	-15.0	58.1*	/
CN(C1CCCCC1)S(=O)(=O)c1ccccc1	0.9	48.7	0.5	5.0	14.1	7.8
CCOC(=O)C1=C(C)SC2=NS(=O)(=O)CCN21	1	40.0	0.6	5.0	-1.8	-5.7
CC1CCN(S(=O)(=O)c2ccc(C(=O)Nc3sccc3C(N)=O)cc2)CC1	0.4	51.6*	0.5	-10.0	58.7*	/
Nc1nc2ccc([N+](=O)[O-])c(N)c2s1	1	-7.2	1.1	39.0	-1.1	/
COc1ccccc1Nc1nc(N)nc(CN2CCC(Cc3ccccc3)CC2)n1	0.3	50.2*	0.5	16.0	71.5*	24.0
CC1=C(C(=O)Nc2cccnc2)C(c2cccnc2)n2nc(-c3cccs3)nc2N1 (stereo unspecified)	0.5	23.8	0.8	-6.0	47.0	-1.7
Cc1cc(C(=O)Nc2c(C)cccc2C)n(-c2ccccc2)n1	0.9	7.9	0.9	-1.0	10.1	/
Cc1cc(C)c(S(=O)(=O)N2CCN=C2c2ccccc2)cc1C	1.5	59.9*	0.4	-1.0	-47.3	/
Cc1cccc(N(Cc2ccccc2F)S(C)(=O)=O)c1	0.7	51.7*	0.5	-6.0	25.2	0.5
COc1ccccc1CN(C(=O)c1ccco1)C(C(=O)NC1CCCC1)c1ccncc1 (stereo unspecified)	0.6	62.6*	0.4	5.0	41.6	0.5
CCOC(=O)c1cc2c(ccn2C)n1Cc1ccccc1C	0.9	35.1	0.6	-10.0	12.3	68.7*
